Test results from publication PMC4238911 (Cancer chemotherapy and pharmacology, 2011).
Like-named read-outs stand apart in the source and are kept apart here.

Tests used:
TrkB = TrkB (Homo sapiens, UniProt Q16620); type: cell-based
[1] = test system: refractory high-risk neuroblastoma; assay: Tumor response; type: in vivo, human
How it was run: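 Children received the oral test compound BID, 5 of 7 days, in 28-day cycles at 25–120 mg/M2/dose (3 + 3 escalation). Response was assessed after cycles 1, 2, 4 and 8, then every 4th cycle. Scoring used NANT criteria (modified International Neuroblastoma Response Criteria), with RECIST for measurable CT/MRI tumor and Curie score for MIBG lesions.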

[2] = test system: JAK2-mutated (JAK2^V617F) myelofibrosis; details: 22 patients; cited from earlier work
[3] = previous trials; cited from earlier work
Trk kinase domain = details: cited from earlier work
clinical = details: human, in vivo, po
[4] = Plasma pharmacokinetics of lestaurtinib; details: human, po
[5] = subjects of N = 46, all dose levels
[6] = the other subject with mixed response, complete marrow response

Sequence of TrkB (Q16620 32-822, species assumed): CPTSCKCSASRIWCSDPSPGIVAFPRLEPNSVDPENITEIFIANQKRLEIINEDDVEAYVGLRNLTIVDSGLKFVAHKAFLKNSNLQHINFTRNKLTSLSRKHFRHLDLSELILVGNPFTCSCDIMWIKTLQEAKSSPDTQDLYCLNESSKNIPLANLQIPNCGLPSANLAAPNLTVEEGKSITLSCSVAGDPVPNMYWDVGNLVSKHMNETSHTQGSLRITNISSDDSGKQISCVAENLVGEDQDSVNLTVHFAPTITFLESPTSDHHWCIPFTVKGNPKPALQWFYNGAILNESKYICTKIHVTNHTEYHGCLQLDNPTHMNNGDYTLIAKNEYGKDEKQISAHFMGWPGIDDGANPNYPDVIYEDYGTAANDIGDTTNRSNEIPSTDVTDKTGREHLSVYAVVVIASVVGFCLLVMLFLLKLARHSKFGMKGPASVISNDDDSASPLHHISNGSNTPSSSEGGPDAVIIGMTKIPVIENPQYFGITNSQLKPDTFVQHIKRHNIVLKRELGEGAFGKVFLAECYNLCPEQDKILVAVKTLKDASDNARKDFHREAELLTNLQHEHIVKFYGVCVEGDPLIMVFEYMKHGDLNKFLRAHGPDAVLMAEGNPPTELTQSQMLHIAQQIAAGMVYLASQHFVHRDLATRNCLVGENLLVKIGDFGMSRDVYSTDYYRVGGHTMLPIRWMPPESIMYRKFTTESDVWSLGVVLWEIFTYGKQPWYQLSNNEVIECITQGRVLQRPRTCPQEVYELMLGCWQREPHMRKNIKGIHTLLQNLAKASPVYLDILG

SMILES: C[C@]12O[C@H](C[C@]1(O)CO)n1c3ccccc3c3c4c(c5c6ccccc6n2c5c31)CNC4=O [lestaurtinib, Lestaurtinib]
- Plasma inhibition of phospho-TrkB activity (TrkB; 1 h post-dosing, 120 mg/M^2): uniform inhibition
- Inhibition of phosphorylation of TrkB by immunoblotting (TrkB; plasma 1 h after lestaurtinib, days 5 and 26, all ten dose levels, 31 subjects): evident only in cells exposed to plasma from subjects treated at dose levels ≥ 6
- Sustained suppression of TrkB phosphorylation (TrkB; pre-drug/trough plasma samples, twice daily dosing): not evident
- Duration of prolonged control of disease, median ([1]; 10 of 26 subjects at doses ≥ 70 mg/M^2/dose BID, range 5–28): 10 cycles
- Response/SD > 5 months ([1]; dose level 1–3, of total subjects at these dose levels): 0/9 (total subjects at dose levels 1–3)
- Response/SD > 5 months ([1]; dose level 4–5 (2 SD)): 2/22 (2 SD)
- Response/SD > 5 months ([1]; dose level 5a–8 (2 PR, 2 Mixed, 4 SD)): 8/16 (2 PR, 2 Mixed, 4 SD)
- Subjects who maintained a response or SD for at least 5 cycles ([1]; dose levels > 5, 10 of 26 subjects): 38.5%
- Patients who maintained a response or SD ([1]; dose levels ≥ 5a, 8/16): 50%
- Duration of maintained response or SD, median ([1]; dose levels ≥ 5a, 8/16 patients): 10 months
- Subjects with prolonged control of disease ([1]; doses ≥ 70 mg/M^2/dose BID, 10 of 26 subjects): 38.5%
- Duration of prolonged stable disease, median ([1]; nine subjects at dose levels ≥ 5): 6 cycles
- Marrow tumor content after treatment ([1]; one subject with prolonged stable disease, decreased from 75): 2%
- Urine catecholamine response: reduction in HVA ([1]; second subject with PR): 15%
- Urine catecholamine response: reduction in VMA ([1]; second subject with PR): 44%
- Duration of prolonged stable disease, median ([1]; six subjects, range 5–13): 7 cycles
- Number of treatment courses prior to PD: ≥17 months ([1]; subjects of 46): 3/46
- Number of treatment courses prior to PD: 11–16 months ([1]; subjects of 46, one of 3 stopped therapy after 13 cycles due to toxicity): 3 ^b/46
- Number of treatment courses prior to PD: 4–10 months ([1]; subjects of 46, one of 11 stopped therapy after 5 cycles due to toxicity): 11 ^a/46
- Best overall response: Mixed [1, 5]: 3/46
- Best overall response: PR [1, 5]: 2/46
- Best overall response: Progressive disease [1, 5]: 21/46
- Best overall response: Stable disease [1, 5]: 20/46
- Urine catecholamines: reduction in HVA [1, 6]: 15%
- Urine catecholamines: reduction in VMA [1, 6]: 45%
- Median duration of response [2]: 14 months
- Overall response rate [2]: 27%
- Patients with grade 1/2 elevated LFTs possibly related to lestaurtinib [3]: ≤ 30%
- Concentration that competitively inhibits ATP binding to the Trk kinase domain (Trk kinase domain): nanomolar concentrations
- AUC(0-t) (clinical; 25 mg/m2): 29500 ng·h/mL
- Tmax (clinical; 25 mg/m2): 1.5 h
- half-life (clinical; 25 mg/m2): 630 ± 216 min
- AUC(0-t) (clinical; 35 mg/m2): 37500 ng·h/mL
- Cmax (clinical; 35 mg/m2): 3390 ng/mL
- Tmax (clinical; 35 mg/m2): 2 h
- half-life (clinical; 35 mg/m2): 420 min
- Cmax (clinical; 45 mg/m2): 3060 ng/mL
- half-life (clinical; 45 mg/m2): 270 ± 72 min
- AUC(0-t) (clinical; 55 mg/m2): 34900 ng·h/mL
- Tmax (clinical; 55 mg/m2): 1 h
- half-life (clinical; 55 mg/m2): 360 ± 204 min
- AUC(0-inf) (clinical; 62.5 mg/m2): 28900 ng·h/mL
- Cmax (clinical; 62.5 mg/m2): 4500 ng/mL
- half-life (clinical; 62.5 mg/m2): 258 ± 54 min
- Tmax (clinical; 70 mg/m2): 1 h
- half-life (clinical; 70 mg/m2): 216 ± 84 min
- AUC(0-inf) (clinical; 77.5 mg/m2): 54800 ng·h/mL
- AUC(0-t) (clinical; 77.5 mg/m2): 47500 ng·h/mL
- half-life (clinical; 77.5 mg/m2): 492 min
- AUC(0-t) (clinical; 85 mg/m2): 15500 ng·h/mL
- half-life (clinical; 85 mg/m2): 234 min
- AUC(0-inf) (clinical; 92.5 mg/m2): 51500 ng·h/mL
- half-life (clinical; 92.5 mg/m2): 258 min
- Cmax (clinical; 120 mg/m2): 3510 ng/mL
- half-life (clinical; 120 mg/m2): 474 min
- Tmax [4]: 1 to 2 h
- AUC(0-inf) ([4]; 25 mg/m2): 39500 ng·h/mL
- Cmax ([4]; 25 mg/m2): 2400 ng/mL
- AUC(0-inf) ([4]; 35 mg/m2): 41300 ng·h/mL
- AUC(0-inf) ([4]; 45 mg/m2): 16400 ng·h/mL
- AUC(0-t) ([4]; 45 mg/m2): 15900 ng·h/mL
- Tmax ([4]; 45 mg/m2): 1 h
- AUC(0-inf) ([4]; 55 mg/m2): 40800 ng·h/mL
- Cmax ([4]; 55 mg/m2): 4900 ng/mL
- AUC(0-t) ([4]; 62.5 mg/m2): 26600 ng·h/mL
- Tmax ([4]; 62.5 mg/m2): 1 h
- AUC(0-inf) ([4]; 70 mg/m2): 15800 ng·h/mL
- AUC(0-t) ([4]; 70 mg/m2): 15000 ng·h/mL
- Cmax ([4]; 70 mg/m2): 3810 ng/mL
- Cmax ([4]; 77.5 mg/m2): 3680 ng/mL
- Tmax ([4]; 77.5 mg/m2): 2 h
- AUC(0-inf) ([4]; 85 mg/m2): 15600 ng·h/mL
- Cmax ([4]; 85 mg/m2): 3460 ng/mL
- Tmax ([4]; 85 mg/m2): 1 h
- AUC(0-t) ([4]; 92.5 mg/m2): 37100 ng·h/mL
- Cmax ([4]; 92.5 mg/m2): 8740 ng/mL
- Tmax ([4]; 92.5 mg/m2): 1 h
- AUC(0-inf) ([4]; 120 mg/m2): 39500 ng·h/mL
- AUC(0-t) ([4]; 120 mg/m2): 34900 ng·h/mL
- Tmax ([4]; 120 mg/m2): 1.5 h
- Subjects with transaminase elevation grade 3/4 or dose limiting (5 subjects, all dose levels): 11%
- MTD (10 dose levels, 25–120 mg/M^2/dose BID): no MTD was defined
- Subjects with transaminase elevation grade 1/2 (30 subjects, all dose levels): 64%
- Subjects with reversible pancreatitis (grade 2) (after prolonged treatment at higher dose levels): 3 subjects
- Hematologic DLTs (all dose levels): no hematologic DLTs identified
- # subjects with DLT during course 1 (dose level 4, 55 mg/M^2/dose BID, 7 subjects entered): 7 (1)
- # subjects with DLT during course 1 (dose level 5, 70 mg/M^2/dose BID, 10 subjects entered): 10 (2)
- # subjects with DLT during course 1 (dose level 8, 120 mg/M^2/dose BID, 6 subjects entered): 6 (1)
- Subjects who came off study for toxicity (of 47 enrolled): three
